The list is not random: actives were taken first. Their share in the collection is about 0.77%.
mIAP activ = increases mouse intestinal alkaline phosphatase activity. actives 0.24% (n = 330,000). muIAP, CDP-Star luminescence, 30 min; active compounds read high; 1 = vehicle-only enzyme signal, 0 = enzyme-free wells. activation factor at 10 µM;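 active = activation factor of at least 2 at 20 µM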
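also added = chemiluminescent substrate CDP-Star | test system = mouse IAP enzyme | signal = chemiluminescence readout | compound = DMSO-dissolved test compounds | incubation = 30 min at room temperature | benchmarks = DMSO wells, no-enzyme wells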
bIAP activator = intestinal alkaline phosphatase (bovine) activation; purified bovine IAP, CDP-star luminescence, 30 min; active compounds read high; fold of DMSO-control signal, blank-subtracted; activation factor at 20 µM; actives 0.17% (n = 200,000); AID 1016;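 active = activation factor of 2 or more at 20 µM, a signal rise over negative controls twice the positive control's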
mIAP inh = mouse IAP inhibition. actives 0.2% (n = 330,000). inhibition, % at 10 µM. purified mouse IAP, CDP-Star luminescence, 30 min;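 active = inhibition of at least 40% at 10 µM in the primary screen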;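 note: plate controls were DMSO with enzyme for no effect and no enzyme wells for full effect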
bIAP inh = intestinal alkaline phosphatase (bovine) inhibition; AID 1019; inhibition, % at 20 µM; purified bovine IAP, CDP-star luminescence, 30 min; 190,000 tested, under 10 active;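 active = over 50% inhibition of intestinal alkaline phosphatase at 20 µM in the single-dose screen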
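System: Purified bovine intestinal alkaline phosphatase (IAP) enzyme | Input: IAP diluted 1/65,000,000 in the well | Also added: CDP-star chemiluminescent phosphatase substrate, 30 µM final | Dosing: 20 µM single dose | Times: Enzyme reaction for 30 min at room temperature | Detection: Luminescence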
hIAP activ = human IAP activation. purified human IAP, CDP-Star luminescence, 30 min; active compounds read high; 1 = vehicle-only enzyme, 0 = enzyme-free background. P09923. activation factor at 10 µM. actives 0.16% (n = 330,000);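 active = activation factor of the enzyme at least 2-fold when tested at 20 µM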
Target sequence (P09923 whole entry, looked up): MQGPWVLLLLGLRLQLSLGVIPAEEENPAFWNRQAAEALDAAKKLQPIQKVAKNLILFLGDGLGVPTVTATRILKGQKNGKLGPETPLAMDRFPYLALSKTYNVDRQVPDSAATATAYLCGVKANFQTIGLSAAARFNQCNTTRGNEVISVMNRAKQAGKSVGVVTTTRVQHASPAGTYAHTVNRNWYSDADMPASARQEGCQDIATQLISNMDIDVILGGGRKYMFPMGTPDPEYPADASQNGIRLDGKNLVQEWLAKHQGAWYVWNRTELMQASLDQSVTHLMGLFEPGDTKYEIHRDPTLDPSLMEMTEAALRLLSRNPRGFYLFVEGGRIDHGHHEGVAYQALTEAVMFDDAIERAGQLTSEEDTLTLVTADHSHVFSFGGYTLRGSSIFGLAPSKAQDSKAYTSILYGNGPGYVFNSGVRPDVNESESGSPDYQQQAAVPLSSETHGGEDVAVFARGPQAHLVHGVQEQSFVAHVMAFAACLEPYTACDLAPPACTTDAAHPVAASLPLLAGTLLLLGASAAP
hIAP block = human IAP inhibition; actives 0.12% (n = 330,000); P09923; inhibition, % at 10 µM; AID 2544; purified IAP, CDP-Star luminescence, 30 min;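 active = inhibition reaching a set limit with compound at 10 µM in the primary screen, cut at about 35% in these data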;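 note: plate controls were DMSO wells with enzyme for no effect and no-enzyme buffer wells for full effect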
hIAP act conf = human IAP activation confirmation; shares compounds with hIAP activ; AID 434926; activation (%Activity, negative = activation), % at 8.3 µM; actives 10% (n = 880); purified IAP, CDP-Star luminescence, 30 min; active compounds read low;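 active = at least twofold enzyme activation in any of six single-dose repeats, which the averaged readout prints as negative percent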
* hit, by the source's call; ! = a repeat was not active.

`CSc1ccccc1NC(=O)c1csc(C)c1` gave mIAP activ 0.999, mIAP inh 0.1, hIAP activ 0.649, hIAP block 35.1* and hIAP act conf -54.9.
Screening C1CCC(Nc2nc3nonc3nc2N2CCSCC2)C1 returned mIAP activ 1.03, bIAP activator 1.1, mIAP inh -2.6, bIAP inh -9.2, hIAP activ 0.634, hIAP block 36.6* and hIAP act conf -2.6.
`CC(=O)NC(C)c1nc2ccccc2n1CC(=O)NC(C)CCc1ccccc1` (configuration not stated) gave mIAP activ 0.917, bIAP activator 1.3, mIAP inh 8.3, bIAP inh -30.6, hIAP activ 0.969 and hIAP block 3.1.
For Cc1cc(Cl)cc(C)c1OCCCCn1ccnc1 the results were mIAP activ 1.03, bIAP activator 1.1, mIAP inh -2.6, bIAP inh -8.6, hIAP activ 0.946 and hIAP block 5.4.
For CN(CC(=O)Nc1n[nH]c(=S)s1)S(=O)(=O)c1cccc2cccnc12 the results were mIAP activ 0.941, mIAP inh 5.9, hIAP activ 0.912 and hIAP block 8.8.
OC1(c2cccs2)CN(c2ccc(Br)cc2)C2=[N+]1CCCS2 (configuration not stated) was read as mIAP activ 0.947, mIAP inh 5.3, hIAP activ 2.8*, hIAP block -180.3 and hIAP act conf 17.6.
CC(=O)Nc1ccc2nc3c(=O)n(C)c(=O)n(C)c3nc2c1 was read as mIAP activ 0.842, mIAP inh 15.8, hIAP activ 0.897 and hIAP block 10.3.
CCNC(=O)Cc1c(OC)ccc2cc(Br)ccc12 was read as mIAP activ 1, bIAP activator 1, mIAP inh -0.1, bIAP inh 4.0, hIAP activ 0.574, hIAP block 42.6* and hIAP act conf 16.4.
CSc1nc(-c2ccco2)nn1S(=O)(=O)c1ccccc1 was read as mIAP activ 0.991, bIAP activator 0.9, mIAP inh 0.9, bIAP inh 9.0, hIAP activ 0.908 and hIAP block 9.2.
Nc1ccc(-c2nc3nc(N)nc(N)c3nc2-c2ccc(N)cc2)cc1 was read as mIAP activ 0.936, mIAP inh 6.4, hIAP activ 0.864 and hIAP block 13.5.
`COc1ccc(NC(=O)NCCCCc2ccccc2)cc1OC` gave mIAP activ 1.42, mIAP inh -42.0, hIAP activ 1.35 and hIAP block -35.1.
c1ccc(CN(CC2=NCCN2)c2ccccc2)cc1 was read as mIAP activ 1.13, bIAP activator 337*!, mIAP inh -4.9, bIAP inh -1.8, hIAP activ 0.984, hIAP block 19.2 and hIAP act conf -46.7.
`CC1=C/C(=C\C=C(C#N)C#N)N(C)c2ccccc21` gave mIAP activ 0.757, mIAP inh 24.3, hIAP activ 0.638, hIAP block 36.2* and hIAP act conf 4.2.
`COc1ccccc1C(=O)NCC(=O)NNc1ncnc(N)c1[N+](=O)[O-]` gave mIAP activ 0.752, bIAP activator 1.3, mIAP inh 24.8, bIAP inh -30.4, hIAP activ 2.59*, hIAP block -159.2 and hIAP act conf -30.7.
Screening O=C(Cn1ccnc1)c1ccc(O)c(O)c1 returned mIAP activ 0.9, mIAP inh 10.0, hIAP activ 0.594, hIAP block 40.6* and hIAP act conf -43.6.
For COc1ccc(C(=O)NC(=S)NNC(=O)c2ccccc2O)cc1 the results were mIAP activ 0.733, mIAP inh 26.7, hIAP activ 2.34*, hIAP block -133.9 and hIAP act conf -7.9.
Cc1cc(O)c(-c2cc(C(=O)NCCc3ccc(S(N)(=O)=O)cc3)[nH]n2)cc1C was read as mIAP activ 0.775, mIAP inh 22.5, hIAP activ 2.23*, hIAP block -123.2 and hIAP act conf 5.1.
`O=C(NCCCN1CCOCC1)C(=O)N/N=C/c1ccccc1O` gave mIAP activ 1.18, mIAP inh -18.3, hIAP activ 2*, hIAP block -100.4 and hIAP act conf 28.4.
`CCOC(=O)CNC(=O)c1ccc(Br)s1` gave mIAP activ 1.05, mIAP inh -5.4, hIAP activ 0.933 and hIAP block 6.7.
`COc1cc(/C=C2\C(=O)N(c3ccc(NC(C)=O)cc3)N=C2c2ccccc2)ccc1O` gave mIAP activ 0.702, bIAP activator 0.7, mIAP inh 29.8, bIAP inh 28.6, hIAP activ 0.632, hIAP block 36.8* and hIAP act conf -8.2.
CC(=O)Nc1ccc(C=NNc2ccc([N+](=O)[O-])cc2S(=O)(=O)Nc2ccccc2C(=O)O)cc1 was read as mIAP activ 0.675, mIAP inh 32.5, hIAP activ 0.893 and hIAP block 10.7.
`Cc1ccc2nc3n(c(=O)c2c1)-c1ccc(Cl)cc1C(=O)NC3CC(C)C` (configuration not stated) gave mIAP activ 0.906, mIAP inh 9.4, hIAP activ 1.01 and hIAP block -1.1.
COc1ccc(NC(=O)NNC(=O)c2cc3ccccc3cc2O)cc1 was read as mIAP activ 0.937, mIAP inh 6.3, hIAP activ 2.34*, hIAP block -133.6 and hIAP act conf 3.6.
Screening COc1ccc(CCNC(=O)c2cc(-c3ccc(C)cc3O)n[nH]2)cc1OC returned mIAP activ 1.46, bIAP activator 1.5, mIAP inh -45.7, bIAP inh -50.0, hIAP activ 2.15*, hIAP block -115.0 and hIAP act conf -63.0.
For COc1cc2c(cc1OC)C(C)N(C(=O)Nc1ccccc1)CC2 (configuration not stated) the results were mIAP activ 0.981, mIAP inh 1.9, hIAP activ 0.938 and hIAP block 6.2.
`CC(C)OCC1CO1` (configuration not stated) gave mIAP activ 1.07, mIAP inh -7.4, hIAP activ 0.93 and hIAP block 7.0.
Screening Cc1ccc(OCc2cc(C(=O)NC3CCCCC3)no2)cn1 returned mIAP activ 1.06, mIAP inh -6.0, hIAP activ 1.17 and hIAP block -17.3.
